The list is not random: actives were taken first. Their share in the collection is about 27%.
CYP2C19 inh: human CYP2C19 inhibition; P33261; CYP2C19 Supersomes, luciferin-H EGE luminescence, 30 min; inhibition, % at 5 µM; 21% of 96,000 active; AID 778;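 active = CYP2C19 inhibition above a set limit at 5 µM in the primary screen, cut at about 50% in these data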;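 note: plate controls were negative control wells for no effect and 2.5 mM tranylcypromine positive control for full effect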
Target sequence (P33261 whole entry, looked up): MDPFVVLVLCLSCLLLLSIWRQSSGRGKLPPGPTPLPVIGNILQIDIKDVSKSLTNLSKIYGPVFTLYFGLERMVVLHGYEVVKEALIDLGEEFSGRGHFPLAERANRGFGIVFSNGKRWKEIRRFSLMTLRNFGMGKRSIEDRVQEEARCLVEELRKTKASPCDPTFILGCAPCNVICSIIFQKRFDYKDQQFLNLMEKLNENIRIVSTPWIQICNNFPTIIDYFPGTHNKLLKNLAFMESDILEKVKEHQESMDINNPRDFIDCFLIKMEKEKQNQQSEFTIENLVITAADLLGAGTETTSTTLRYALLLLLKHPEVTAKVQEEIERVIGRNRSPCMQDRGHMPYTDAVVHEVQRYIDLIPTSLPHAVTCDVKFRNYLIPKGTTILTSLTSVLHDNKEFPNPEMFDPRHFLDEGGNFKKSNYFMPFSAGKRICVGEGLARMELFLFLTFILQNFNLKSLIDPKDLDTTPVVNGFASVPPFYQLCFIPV
CYP2C9 inh: blocks human cytochrome P450 2C9. P11712. CYP2C9 Supersomes, luciferin-H conversion, luminescence. inhibition, % at 5 µM. 20% of 96,000 active;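 active = blocking of liver enzyme CYP2C9 beyond about 50% at 5 µM, limit read from the data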
Cav3 T inh: human Cav3.2 channel inhibition, primary screen | Cav3.2-expressing cells, Fluo-4 calcium fluorescence FDSS; hits give low values | O95180 | AID 449739 | B-score at 10 µM | 4% of 100,000 active;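 active = single-dose well whose peak fluorescence ratio is a statistical outlier from its plate by either plate-standardised score or position-corrected B-score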
HIV Rev-RRE inh: HIV Rev-RRE protein-RNA interaction inhibition; P05866; Rev peptide-RRE RNA binding, FRET; AID 704; 0.79% of 97,000 active; inhibition, % at 8 µM;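 active = inhibition above the screen-wide mean plus 3 SD, cut at about 35% in these data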;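 note: 0% = median DMSO wells and 100% = median Neomycin B control wells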
Target sequence (P05866 whole entry, looked up): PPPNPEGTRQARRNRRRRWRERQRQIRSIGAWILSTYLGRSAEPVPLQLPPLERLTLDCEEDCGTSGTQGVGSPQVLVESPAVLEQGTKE
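Test system – labelled RRE RNA duplex and labelled Rev peptide · Signal – fluorescein-to-Cy5 FRET, 480 nm excitation · Evaluation – % inhibition of FRET ratio versus controls · Benchmarks – DMSO low control, neomycin B high control · Incubation – 5 min RNA-compound premix plus 15 min binding step, 25 °C · Medium – HEPES pH 7.5 salt buffer with EDTA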
CYP2C9 act: activators of human CYP2C9; P11712; recombinant CYP2C9, luciferin-H conversion, luminescence; hits give high values; factor 1 = untreated enzyme, 0 = blocked; activation factor at 5 µM; 1.4% of 96,000 active; AID 1024;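 active = activation factor of 2 or more for CYP2C9 at a 5 µM dose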;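 note: 0 = sulfaphenazole-blocked wells and 1 = vehicle-only wells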
CYP2C19 act: activators of human cytochrome P450 2C19. P33261. recombinant CYP2C19, luciferin-H EGE luminescence; hits give high values; 0 = fully inhibited enzyme, 1 = untreated enzyme. activation factor at 5 µM. 96,000 tested, under 10 active;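 active = activation factor of at least 2 at 5 µM in the primary screen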;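 note: 0 = wells with 2.5 mM tranylcypromine and 1 = vehicle-only wells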
Starred values were filed as active, the others as inactive; · = no result shown.

SMILES | CYP2C19 inh | CYP2C9 inh | Cav3 T inh | HIV Rev-RRE inh | CYP2C9 act | CYP2C19 act
COc1ccc(CCN2C(=O)C3CC(C)=C(C)CC3C2=O)cc1OC (configuration not stated) | 44 | 4 | 1.4 | 3 | 1 | 0.6
O=P(O)(O)CCP(=O)(c1ccccc1)c1ccccc1 | 7 | 6 | 0.00048 | 3 | 0.9 | 0.9
CN(Cc1cnn(C)c1)C(=O)C1CCCCC1C(=O)O (configuration not stated) | · | · | 1.3 | 1 | · | ·
O=C(NCc1ccccc1)c1ccc2c(c1)OCCO2 | 85* | 31 | -0.81 | · | 0.7 | 0.2
COc1cccc(CN2CCN(C(=O)c3cccc4ccccc34)CC2)c1OC | 40 | -20 | -4.5* | 5 | 1.2 | 0.6
Cc1ccc(Nc2nc3c(c(=O)[nH]c(=O)n3C)n2Cc2ccc(F)cc2)cc1 | · | · | · | 16 | · | ·
O=C(Nc1sc2c(c1C(=O)NCc1ccco1)CCCC2)c1ccc2c(c1)OCO2 | 63* | 84* | -2.6 | 5 | 0.2 | 0.4
Cc1ccc(C)c(OCC(=O)N2CCOCC2)c1 | -5 | -19 | 0.6 | 12 | 1.2 | 1
O=C(NCc1ccco1)c1cccn2c(=O)c3cc4ccccc4cc3nc12 | 11 | 42 | · | 57* | 0.6 | 0.9
COCc1cc(=O)n2[nH]c(-c3cccc(Br)c3)cc2n1 | 95* | 50 | · | -5 | 0.5 | 0
CC1CCCCN1C(=O)C1CC(c2ccc(F)cc2)=NO1 (configuration not stated) | 9 | 7 | 0.34 | 2 | 0.9 | 0.9
Cc1cc(C)cc(Oc2ccccc2C=O)c1 | 18 | 10 | 0.51 | 5 | 0.9 | 0.8
CN1CCc2c(sc3c2C(=O)NC(c2ccco2)N3)C1 (configuration not stated) | -3 | -5 | -0.46 | 28 | 1 | 1
CC(=O)OC1=C(O)C(=O)c2ccccc2C1=O | · | · | 0.76 | · | · | ·
Cc1ccc2cc3c(N)c(C(=O)N4CCOCC4)sc3nc2c1 | 32 | 27 | · | 31 | 0.7 | 0.7
O=C(NCc1cccs1)c1ccc(Cl)s1 | 54* | 6 | 1.3 | 8 | 0.9 | 0.5
O=C(c1ccc(N2CCOCC2)cc1)c1cccs1 | 14 | -2 | 0.84 | 0 | 1 | 0.9
Cc1cc(C(=O)OC2CCOC2=O)c2ccccc2n1 (configuration not stated) | 8 | 4 | 0.88 | 4 | 1 | 0.9
COc1ccccc1-c1noc(CCC(=O)Nc2cc(C(F)(F)F)ccc2Cl)n1 | 68* | -44 | -1.6 | 16 | 1.4 | 0.3
O=C(Nc1cnn(Cc2ccccc2)c1)c1cc2nc(-c3ccco3)cc(C(F)(F)F)n2n1 | 12 | 1 | -0.82 | · | 1 | 0.9
CCc1nc(SCC(=O)N2c3ccccc3Sc3ccccc32)c2ccccc2n1 | 0 | 53* | -0.19 | -1 | 0.5 | 1
O=c1[nH]c(CN2CCN(Cc3ccccc3)CC2)nc2sc3c(c12)CCC3 | · | · | · | 13 | · | ·
O=C(Nc1cccc(O)c1)c1cc(S(=O)(=O)N2CCCC2)ccc1Cl | 46 | 82* | · | -1 | 0.2 | 0.5
Cc1ccc(Cc2nnc3n(-c4cccc(C)c4)nc(C(=O)c4ccccc4)n3c2=O)cc1 | · | · | -2.4 | 5 | · | ·
CCOc1ccc(-n2c(SCC(=O)NCc3ccco3)nc3c(c2=O)SCC3)cc1 | 26 | 62* | 0.6 | · | 0.4 | 0.7
SMILES | CYP2C19 inh | CYP2C9 inh | Cav3 T inh | HIV Rev-RRE inh | CYP2C9 act | CYP2C19 act
CCCn1c(SCC(=O)Nc2sc(C)c(C)c2C(=O)OCC)nc2c1c(=O)n(C)c(=O)n2C | -3 | 66* | 0.34 | 11 | 0.3 | 1
COc1ccccc1N(CCC#N)C(=O)CSc1nc(-c2ccccc2)cn1N | 75* | 21 | 0.57 | 5 | 0.8 | 0.3
CCOc1ccc(N2C(=O)CS/C2=N/NC(=O)COc2ccc3ccccc3c2)cc1 | 14 | 28 | -3.5* | 0 | 0.7 | 0.9
Cc1ccc(CNC(=O)CCc2ccc(S(=O)(=O)NC3CCCCC3)cc2)cc1 | 52* | 69* | -4.1 | 9 | 0.3 | 0.5
O=C(Nc1ccc(F)cc1)C1CCCN(S(=O)(=O)c2cccc3cccnc23)C1 (configuration not stated) | 68* | -74 | 0.78 | 7 | 1.7 | 0.3
C=CCOC(=O)C1=C[C@H](c2ccc(Br)cc2)C[C@H](OCc2ccc(CO)cc2)O1 | · | · | -0.48 | · | · | ·
CCn1c(SCC(=O)Nc2cc(C)on2)nnc1-c1c[nH]c2ccccc12 | · | · | -0.45 | · | · | ·
O=C(CCN1CCN(c2ccccc2F)CC1)Nc1ccc2c(c1)OCO2 | 71* | 88* | -0.033 | · | 0.1 | 0.3
O=C(CN1CCCc2ccccc21)NC(=O)NCc1ccco1 | 69* | 46 | -1.5 | 3 | 0.5 | 0.3
O=C(O)c1ccc(CSc2nnc(SCc3ccccc3)s2)cc1 | -19 | -15 | -6.6* | 1 | 1.2 | 1.2
Cc1nc2ccc(S(=O)(=O)NC(C(=O)N3CCn4c3nc3ccccc34)C(C)C)cc2s1 (configuration not stated) | 2 | 11 | -0.67 | 4 | 0.9 | 1
O=C(OCC1OC(n2ccc(=O)[nH]c2=O)C(O)C1OC(=O)c1ccccc1)c1ccccc1 (configuration not stated) | 38 | 35 | -0.89 | 1 | 0.6 | 0.6
COc1ccc(-c2cc(C(F)(F)F)n3nc(C(=O)NCc4ccco4)c(Cl)c3n2)cc1 | 28 | 48 | -0.63 | 2 | 0.5 | 0.7
O=C(NNC1CC(=O)N(c2ccc3c(c2)OCCO3)C1=O)c1ccccc1 (configuration not stated) | 6 | 6 | 1.8 | -3 | 0.9 | 0.9
CC(C)(C)c1ccc(OCCNC(=O)c2ncn[nH]2)cc1 | 75* | 53* | -0.69 | -2 | 0.5 | 0.2
CCC(=O)Nc1nc2ccc3nc(C)sc3c2s1 | 7 | -24 | 0.79 | 5 | 1.2 | 0.9
Cc1nnc(C)n1/N=C/c1ccc(-c2ccccc2)cc1 | -3 | -8 | 1.2 | 0 | 1.1 | 1
CC(C)NS(=O)(=O)c1ccc2c(c1)oc(=O)n2C | · | · | -0.38 | · | · | ·
COCCCNC(=O)c1cccc(OC)c1OC | 56* | -8 | 0.063 | 1 | 1.1 | 0.4
CS(=O)(=O)N(CC(=O)NC1CCCCCC1)Cc1ccccc1 | 87* | 22 | 0.27 | -1 | 0.8 | 0.1
COc1cc(CNc2ccc3c(c2)CCC3)cc(OC)c1O | 32 | -3 | -0.35 | 1 | 1 | 0.7
C[C@@]12CC(=O)NC1N(C(=O)c1cccc(C(F)(F)F)c1)C(c1ccccc1OC(=O)c1cccc(C(F)(F)F)c1)C2 (some centres not stated) | 48 | 94* | -2.8 | 0 | 0.1 | 0.5
Fc1ccccc1COc1ccc(/C=N/NC(=S)NCc2ccccc2)cc1 | · | · | -0.17 | 6 | · | ·
CC(C)CC(=O)NCC(C)NC(=O)CC(C)C (configuration not stated) | -18 | -43 | -0.1 | 3 | 1.4 | 1.2
O=C(NCc1ccco1)C1CC(=O)N(c2ccc(O)cc2)C1 (configuration not stated) | -5 | -147 | · | 6 | 2.5* | 1
CC1CN(c2nnnn2-c2ccccc2)CC(C)O1 (configuration not stated) | 74* | -2 | 0.079 | · | 1 | 0.3

Screens deposited in PubChem by several laboratories.
